Results as given in ChEMBL document CHEMBL4513216, “Probing the Open Global Health Chemical Diversity Library for Multistage-Active Starting Points for Next-Generation Antimalarials” (ACS Infect Dis, 2020).

assay: Toxicity liver stage against HepG2, at 10uM; format: cell-based; design: test concentration 10 uM, cell line HepG2-A16-CD81EGFP; settings: human, HepG2-A16-CD81EGFP cells; read-out: INHIBITION
In short: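 Uninfected HepG2-A16-CD81EGFP cells, 3 × 10^3 per well, 1536-well, plated on prespotted compound at 10 μM final, parasite-free screening media added to match infected plates; puromycin 10 μM positive, DMSO 0.5% negative; run in parallel with 48 h PbLuc assay at 37 °C, 5% CO2; viability by CellTiter-Glo luminescence, normalized to controls.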

SMILES	cytotoxicity at 10 µM [%]
COc1cc(C)c(C(C)NC(=O)c2cccnc2N(C)C)cc1OC (stereo not given)	1.25
COC(=O)N1CCc2ccccc2C1C(=O)NCc1nc(C)no1 (stereo not given)	3.88
O=C(Cn1c(=O)oc2ccccc21)NCC(O)c1ccc2c(c1)CCO2 (stereo not given)	-6.81
N#CCC(=O)NCc1nnc2n1CCN(Cc1ccsc1)C2	-131
Cn1cc(CN2CCCC3(CCN(Cc4ccncc4)C3=O)C2)cn1 (stereo not given)	8.68
CCOCCCNC(=O)CN(c1ccc(F)c(F)c1)S(C)(=O)=O	9.96
O=c1nc(SCc2cccnc2)c2c(n1CCO)CCC2	-18
COCCC(=O)N1CCN(CCN(C)C)c2ncccc2C1	-4.11
Cc1nn(CCC(=O)N2CCN(Cc3cnn(C)c3C)CC2)c(C)c1Br	4.07
CCN1CCN(S(=O)(=O)c2cc(C)c(Cl)cc2Cl)CC1	-2.67
CCN(CC)S(=O)(=O)N1CCCC(c2ncc3c(n2)CCN(C)C3)C1 (stereo not given)	3.77
c1cc(CN2CCCCC2c2ccc(Nc3cnccn3)nc2)ccn1 (stereo not given)	7.38
COc1ccc2c(c1)CC(NCc1cccc(OCC(N)=O)c1)CC2 (stereo not given)	-40.4
CN(CC1CC1)C(=O)c1cc2c(c(S(N)(=O)=O)c1)CCC2	-51.1
CC(C)(C)C(=O)NCCC(=O)Nc1cc(C#N)cn1C(C)(C)C	2.02
CC(C)c1ccccc1OCCNC(=O)N1CCC2(CC1)OCCO2	8.75
O=C(Cc1c(F)cccc1Cl)Nc1cccc(N2CCCC2)c1	-117
OCC1(NCc2cccc(-n3cccn3)c2)CCOCC1	-139
CSC1(CNC(=O)N(C)Cc2sccc2C)CCOCC1	-57.4
C=C(C)CN(CC)C(=O)c1cc(C)ccc1NS(C)(=O)=O	5.69
CS(=O)(=O)c1ccc(CNC(=O)NCc2cc[nH]n2)cc1	1.22
CCn1cc(CN2CCN(C(=O)N3CCOCC3)CC2)cn1	-52.8

SMILES	cytotoxicity at 10 µM [%]
Cc1cc(CN(CC(N)=O)CC(C)C)on1	6.36
Cc1csc(C2NC3(CCCC3)C(=O)N2CC2CC2)n1 (stereo not given)	3.24
Cc1ccccc1CN(C)C(C(N)=O)c1ccccc1 (stereo not given)	13.1
CC1CCC(O)(Cn2ncnc2-c2cccc(C#N)c2)CC1 (stereo not given)	0.775
CCCC(NC(=O)c1ccccc1Br)c1nnn[nH]1 (stereo not given)	-1.8
CCOCC(O)CN1CCN(C(=O)c2ccsc2)CC1 (stereo not given)	5.42
CN(Cc1cnn(C)c1)C(=O)CN1CCCCC1Cn1cncn1 (stereo not given)	17.5
CCn1ncc2c1CCCC2NCc1csc(C(C)C)n1 (stereo not given)	-1.69
Cc1ccc(O)c(CNCC(C)c2nc3ccccc3o2)n1 (stereo not given)	-1.74
CC(C)Nc1ncccc1C(=O)NCc1ccnn1C	-5.87
CCCN(C(=O)c1ocnc1C)C1CCCN(Cc2ccccc2)C1 (stereo not given)	-7.79
CN1CCN(CCCN(C)S(=O)(=O)C2CCCCC2)CC1	-9.46
CC(C)c1nnc2n1CC(CNc1cnc3ccccc3n1)CC2 (stereo not given)	-37.1
Cc1nc(CN(C)C2CCN(Cc3nc4c(F)cccc4[nH]3)C2)no1 (stereo not given)	-4.09
CCN(CC)S(=O)(=O)CCNc1nnc(C(C)C)s1	7.2
OC(COCc1ccccc1)CN1CCC(Cn2cccn2)CC1 (stereo not given)	-1.49
Cn1cc(CCNC(=O)N2CCCc3c(F)cccc32)cn1	14.3
COC(=O)CN(Cc1ccccc1C)C(=O)COCC1CC1	6.87
COc1ccc(CN(CCC#N)CCN2CCOCC2)cc1OC	-5.79
Cc1ccc2c(c1)OC(C)CN2C(=O)CCc1cccnc1 (stereo not given)	-52.8
Cc1cnn(CC2CCCN2Cc2cc(=O)n3cccc(C)c3n2)c1 (stereo not given)	0.442
CC(C)OCCCN1CCCC(c2nc3ccccc3n2C(C)C)C1 (stereo not given)	-4.06

SMILES	cytotoxicity at 10 µM [%]
CCS(=O)(=O)c1ccc(N2CCC(NC(=O)c3cnn(C)c3)CC2)cc1	-1.69
CCOc1ccc(C(=O)NS(=O)(=O)c2cncc(Br)c2)cc1OC	-5.07
Cc1nn(C)c(N2CCOCC2)c1CNC(C)c1ccco1 (stereo not given)	-17.6
CCCC(C)(C)NC(=O)c1ccc(CC2CC(=O)NC2=O)cc1 (stereo not given)	-19.7
CN(C)CC(=O)N1CCc2sc(C(=O)N3CCOCC3)cc21	-99.4
CC(=O)N1CCC2(CC1)c1ncc(-c3ccccc3)n1CCN2C	-104
O=C(c1ccco1)N1CCC2(CCCN(c3ncc(F)cn3)C2)C1 (stereo not given)	-88.4
Cc1ccc2nc(CN3CCC(O)(Cn4ccnc4)CC3)cc(O)c2c1	-47.8
Cc1ccsc1C(Cn1ccnc1-c1ccccc1C(=O)O)N(C)C (stereo not given)	-2.86
CNc1nc2c(c(C(=O)N3CCCC3)n1)CN(C(=O)C1CCCC1)CC2	-114
CCc1ccccc1OCCN1CCC(NS(C)(=O)=O)CC1	-20.4
O=C(c1c[nH]cn1)N1CCC(n2cc(-c3ccsc3)nn2)CC1	-14.3
COCc1noc(-c2ccc(N3CCCC3c3nccs3)nc2)n1 (stereo not given)	7.12
NCCO[C@H]1C[C@@H](O)C12CCN(C1Cc3ccccc3C1)CC2	20.7
COCCCN1C(=O)CC[C@H]2CN(c3ccc(C(N)=O)cn3)CC[C@H]21	5.03
O=C(O)C1(n2ccc(-c3ccco3)n2)CCN(Cc2cccs2)CC1	-125
CCc1cc(C(=O)NCC2CCN(Cc3ccncc3)CC2)on1	10.4
Cc1ccc(-n2c(COC(C)C)n[nH]c2=O)cc1	9.47
CN(C)Cc1nnc(C2CCCN(c3nccc4ccccc34)C2)n1C (stereo not given)	-0.928
CCN(CC)C(=O)c1ccc(Cl)c(NC(=O)c2cc(C(C)C)on2)c1	6.9
CCN(C)C[C@@H]1CN(Cc2cccc(Cl)c2)C[C@@H]1CO	2.45
CCSc1ncc(CN2CC[C@@](O)(COC)C(C)(C)C2)cn1	-4.05

SMILES	cytotoxicity at 10 µM [%]
CC(=O)N[C@@H]1CN(Cc2ccccc2C(=O)O)C[C@H]1C(C)C	3.15
CC(C)n1cnnc1CN(C)C(=O)c1cc(COc2ccccc2)[nH]n1	4.58
CCCNC(=O)c1ccc(S(=O)(=O)NCC2(O)CCCNC2)cc1 (stereo not given)	-48.3
CNc1ncc(CN(C)c2nccc(CCC(F)(F)F)n2)cn1	-16.3
O=C(O)C1(Cc2ccccc2Cl)CCN(c2ncnc3[nH]ccc23)CC1	11
Cc1nn(C)cc1Cn1c(=O)cnc2ccccc21	7.8
CN1CC2(CCN(Cc3cccc(C#N)c3)CC2)CC1=O	-0.145
Cc1cc(-n2cccn2)ccc1CN1C[C@@H](CN(C)C)[C@@H](CO)C1	-9.4
Cc1cc(=O)n(CC(=O)Nc2ccc(C(N)=O)cc2)nc1C	-10.9
COc1ccc(C(=O)C2CCCN(Cc3ccc(C)o3)C2)c(OC)c1 (stereo not given)	1.17
Cc1nc(O)c2nnn(C[C@H]3CCCN3C(=O)c3cccc(F)c3)c2n1	-0.00161
Cc1ncccc1O[C@H]1CCN(C(=O)Cc2cccs2)CC[C@@H]1O	5.92
COCc1cccc(CNC(=O)c2c(C)noc2C(C)C)c1	0.153
O=C(CN1CCCC1Cn1cncn1)NCCOc1ccc(F)cc1 (stereo not given)	-3.56
CC(C)Oc1ncccc1CNC(=O)NC1CCOc2ccccc21 (stereo not given)	-3.16
Cc1c(C(=O)N2CCCC2c2cnn(C)c2)cnn1-c1ccccc1 (stereo not given)	-23.7
CC(C)(NCC(=O)NC(=O)NC1CC1)c1ccc2c(c1)OCO2	-1.27
Brc1cccc(-c2noc(CN3CCOCC3)n2)c1	-15.2
NC(=O)c1cc(C2CCCN(CCOc3cccc(F)c3)C2)n[nH]1 (stereo not given)	-19.6
Cc1nc(CN2CCN(C(=O)c3ccnc(N(C)C)c3)CC2)cs1	1.42
Cc1nn(C)c(N2CCOCC2)c1CNCc1ccc(C(C)O)cc1 (stereo not given)	-4.93
Cc1ncsc1C(=O)NC1CCN(CC(=O)N(C)C(C)(C)C#N)CC1	-3.88

SMILES	cytotoxicity at 10 µM [%]
Cc1nc2ccnn2c(C)c1CCC(=O)N1CCC(C(N)=O)CC1	-9.26
CC(N(C)Cc1nc2c(cnn2C)c(=O)[nH]1)C(C)(C)C (stereo not given)	-3.09
CN(Cc1nnc(C2CC2)n1C)C1CCN(Cc2ccon2)C1 (stereo not given)	-9.04
Cc1noc(CN(Cc2ccc3c(c2)OCO3)C2CCCC2)n1	-5.28
Cc1cc(OCC(=O)NS(=O)(=O)c2c(C)noc2C)ccc1Cl	-2.07
COc1ccc(C(O)CNC(=O)Nc2cc(C)nn2C)cc1 (stereo not given)	2.33
Cc1ncsc1C(=O)NC1CCN(Cc2ccc(C#N)cc2)CC1	-6.46
Fc1cnc(N2C[C@@H]3COC[C@]3(COc3ccccn3)C2)nc1	-5.43
CN(C)C(=O)CO[C@H]1CN(Cc2cccc(F)c2)[C@@H]2CCCO[C@H]12	-2.76
CN1CCO[C@@H]2CN(C(=O)c3ccc4[nH]ccc4c3)CC[C@@H]2C1	-108
O=C(c1cscn1)N1CC[C@]2(C[C@@H](OCCN3CCCC3)CO2)C1	0.462
CN(C)C(=O)[C@@H]1CCO[C@@H]2CCN(CCOCc3ccccc3)C[C@H]21	-0.902
CC(=O)NCC(=O)N1CCn2cc(CN3CCN(C)CC3)nc2C1	-12.4
Cc1ccc(CN2CCOC3(COCCN(C(C)C)C3)C2)o1 (stereo not given)	-107
Cc1noc(C)c1CN1CCc2ncnc(-c3cnn(C)c3)c2CC1	-98.4
CN1Cc2c(C(=O)NC3CCCCC3)ncn2-c2ccccc2S1(=O)=O	-153
Cc1cnc(C(=O)N2Cc3ncn(C)c3C(COCC(C)C)C2)cn1 (stereo not given)	-112
CCn1ncc2c1C(COC)N(C(=O)CCc1ccccc1)CC2 (stereo not given)	-96.8
Cc1ccc(CN2CCCn3c(nc(CN4CCCC4)cc3=O)C2)s1	-0.207
Cc1nc(CN2C[C@@H]3COC[C@]3(COCC(=O)N(C)C)C2)cs1	1.41
CCOCCC(=O)N1C[C@@H]2CC[C@H]1CN(c1ncccn1)C2	2.53
CN1CCC(n2cc3nc(N)[nH]cc-3c2=O)CC1	8.6
